Measurements from ChEMBL document CHEMBL4041508, “Synthesis and biological evaluation of chemical tools for the study of Dolichol Linked Oligosaccharide Diphosphatase (DLODP)” (Eur J Med Chem, 2017).
Calls of active or inactive are those of the source. The rule behind the calls is not given here.

Experiments:
Homo sapiens [1] = species: Homo sapiens; experiment: Inhibition of DLODP in human HepG2 microsomal membrane assessed as reduction in [3H]OSP production at 50 mM using Glc3-0[3H]Man9-5GlcNAc2-PP-dolichol as substrate at pH 5.5 measured after 20 to 60 mins by scintillation counting; type: cell membranes
Homo sapiens [2] = species: Homo sapiens; experiment: Inhibition of DLODP in human HepG2 microsomal membrane assessed as reduction in [3H]OSP production at 3 mM using Glc3-0[3H]Man9-5GlcNAc2-PP-dolichol as substrate at pH 5.5 measured after 20 to 60 mins by scintillation counting; type: cell membranes
[3] = Inhibition of DLODP in human HepG2 microsomal membrane assessed as reduction in [3H]OSP production using Glc3-0[3H]Man9-5GlcNAc2-PP-dolichol as substrate at pH 5.5 measured after 20 to 60 mins by scintillation counting; type: cell membranes
Homo sapiens [4] = species: Homo sapiens; experiment: Inhibition of DLODP in human HepG2 microsomes assessed as reduction in OSP production at higher concentration using Glc3-0[3H]Man9-5GlcNAc2-PP-dolichol as substrate measured after 20 to 60 mins by scintillation counting
Method in brief: (§1)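 Cells grown in RPMI 1640 with 10% fetal calf serum and 1% penicillin/streptomycin, plus 1% non-essential amino acids for Caco-2 TC7, for 8 days before total membrane preparation. Assay uses 20 µg membrane protein in standard mix (100 mM MES pH 5.5, 1 mM CoCl2, 0.1% NP-40) with added inhibitor, 37 °C. Radioactivity in OSP and neutral oligosaccharides separated by ion exchange, counted by scintillation.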

Homo sapiens [5] = species: Homo sapiens; experiment: Inhibition of DLODP in human Caco2 microsomes assessed as reduction in neutral oligosaccharide production at low concentration using Glc3-0[3H]Man9-5GlcNAc2-PP-dolichol as substrate measured after 20 to 60 mins by scintillation counting; method in brief: as §1
Homo sapiens [6] = species: Homo sapiens; experiment: Inhibition of DLODP in human HepG2 microsomes assessed as reduction in neutral oligosaccharide production at low concentration using Glc3-0[3H]Man9-5GlcNAc2-PP-dolichol as substrate measured after 20 to 60 mins by scintillation counting; method in brief: as §1
Homo sapiens [7] = species: Homo sapiens; experiment: Inhibition of DLODP in human Caco2 microsomes assessed as reduction in OSP production at higher concentration using Glc3-0[3H]Man9-5GlcNAc2-PP-dolichol as substrate measured after 20 to 60 mins by scintillation counting; method in brief: as §1

Row | inhibition (Homo sapiens [1]) | IC50 [3] [µM] | Compound | further results
1 | inactive |  | CO[C@H]1O[C@H](CO)[C@@H](O)[C@H](O)[C@@H]1O | 
2 | < 10% |  | CC(=O)N[C@@H]1[C@@H](O)[C@H](O[C@@H]2O[C@H](CO)[C@@H](O)[C@H](O)[C@H]2NC(C)=O)[C@@H](CO)O[C@@H]1O | 
3 |  |  | O=P(O)(O)CP(=O)(O)O | inhibition (Homo sapiens [2]): inactive
4 | inactive |  | CC(=O)N[C@@H]1[C@@H](O)[C@H](O[C@@H]2O[C@H](CO)[C@H](O)[C@H](O)[C@H]2O)[C@@H](CO)O[C@@H]1O | 
5 |  | 4200 | O=[N+]([O-])c1ccc(OP(=O)(O)O)cc1 [p-NITROPHENYLPHOSPHATE] | 
6 | 10% |  | CO[C@@H]1O[C@H](CO)[C@@H](O)[C@H](O)[C@@H]1O | 
7 |  |  | CCCOP(=O)(O)O | inhibition (Homo sapiens [2]): inactive
8 | inactive |  | OC[C@H]1OC(O)[C@@H](O)[C@@H](O)[C@@H]1O (stereo not given in full) | 
9 | inactive |  | CC(=O)N[C@@H]1[C@@H](O)[C@H](O)[C@@H](CO)O[C@@H]1O | 
10 |  |  | CC(=O)N[C@H]1[C@@H](O[P@@](=O)(O)O[P@@](=O)(O)OC[C@H]2O[C@@H](n3ccc(=O)[nH]c3=O)[C@H](O)[C@@H]2O)O[C@H](CO)[C@@H](O)[C@@H]1O | inhibition (Homo sapiens [2]): inactive
11 | 30% |  | CC(=O)N[C@@H]1[C@@H](O)[C@H](O[C@@H]2O[C@H](CO)[C@@H](O)[C@H](O)[C@@H]2O)[C@@H](CO)O[C@@H]1O | 
12 |  | 700 | CC(C)=CCC[C@H](C)CCOP(=O)(O)CP(=O)(O)O | 
13 | Active |  | CC(C)O | 
14 |  | > 3000 | CC(=O)N[C@H]1[C@@H](OP(=O)(O)O)O[C@H](CO)[C@@H](O)[C@@H]1O | inhibition (Homo sapiens [4]): Active; inhibition (Homo sapiens [5]): Active; inhibition (Homo sapiens [6]): Active; inhibition (Homo sapiens [7]): Active

Row | Compound | inhibition (Homo sapiens [1]) | IC50 [3] [µM] | further results
15 | CC(C)=CCC/C(C)=C/CC/C(C)=C/CC/C(C)=C/CC/C(C)=C/CC/C(C)=C/CC/C(C)=C/CC/C(C)=C/CC/C(C)=C/COP(=O)(O)OP(=O)(O)O |  | 4.7 | 
16 | O=[N+]([O-])c1ccc(OP(=O)(O)Oc2ccc([N+](=O)[O-])cc2)cc1 |  | 1200 | 
